According to ChEMBL document CHEMBL4613247, “Antioxidant Activity of Compounds Isolated from Elaeagnus umbellata Promotes Human Gingival Fibroblast Well-Being” (J Nat Prod, 2020):
Active and inactive are the calls of the source. The calls are words filed in the database; no cut-off is given here.

Assays:
Fibroblast [1] = assay: Protective activity against H202-induced cell death in human Gingival fibroblast assessed as cell proliferation after 72 hrs by MTS assay (reference value: 50.9 +/- 4%); assay type: functional
Procedure, shortened: (§1)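 hGF (passage 4–7) seeded at 1500 cells/well. After 24 h, starved 6 h in noncomplete medium, then treated 72 h (5 nM–50 μM range, 0.5% DMSO final) with or without H2O2 (200 μM). Read by MTS absorbance at 490 nm as % proliferation vs control (100%). Mean ± SD, three replicates, two independent experiments.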

Fibroblast [2] = assay: Antioxidant activity in human Gingival fibroblast assessed as reduction in H202-induced intracellular ROS level by measuring ROS production at […] after 72 hrs by H2DCFDA staining based fluorescence method (reference value: 181.9 +/- 7.4%); assay type: functional; design: scale not given: the % may be the effect or the level left
Procedure, shortened: (§2)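 hGF seeded 5000 cells/well, treated 72 h with or without H2O2 (200 μM); then 30 min in PBS-glucose with 50 μM DCFH2-DA. DCF fluorescence read at 485/520 nm. Cells then fixed, crystal-violet stained and SDS-solubilized, with absorbance at 595 nm. Fluorescence normalized to A595 and expressed as % of control. Mean ± SD, three replicates, two independent experiments.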

Fibroblast [3] = assay: Protection against H202-induced cell cycle blockade in human Gingival fibroblast assessed as accumulation at G0/G1 phase after 72 hrs by flow cytometry (reference value: 42.2%); assay type: functional
Procedure, shortened: (§3)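 hGF seeded at 80 000 cells/well and treated in complete medium 72 h (1–5 μM) with or without H2O2 (200 μM). Percentage of cells in G0/G1, S and G2/M measured on a Muse cell analyzer with a cell cycle kit. Mean ± SD, two replicates, two independent experiments.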

Fibroblast [4] = assay: Protection against H202-induced cell cycle blockade in human Gingival fibroblast assessed as accumulation at S phase after 72 hrs by flow cytometry (reference value: 11.6%); assay type: functional; procedure, shortened: as §3
Fibroblast [5] = assay: Protection against H202-induced cell cycle blockade in human Gingival fibroblast assessed as accumulation at G2/M phase after 72 hrs by flow cytometry (reference value: 39.3%); assay type: functional; procedure, shortened: as §3
Fibroblast [6] = assay: Induction of cell proliferation in human Gingival fibroblast at 0.5 to 10 uM after 72 hrs by MTS assay; assay type: functional, cell-based
Procedure, shortened: (§4)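 Gingival fibroblasts seeded at 1500 cells/well, then starved 6 h in noncomplete medium after 24 h. Exposed for 72 h to 5 nM–50 μM (DMSO 0.5% final), with or without H2O2 200 μM. MTS absorbance read at 490 nm and expressed as % proliferation vs control set to 100%. Mean ± SD of three replicates from two experiments.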

Fibroblast [7] = assay: Growth inhibition of human Gingival fibroblast at 50 uM after 72 hrs by MTS assay; assay type: cell-based; procedure, shortened: as §4
Fibroblast [8] = assay: Antioxidant activity in human Gingival fibroblast assessed as reduction in intracellular ROS level at 1 uM after 72 hrs by H2DCFDA staining based fluorescence method; assay type: functional, cell-based
Procedure, shortened: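 hGF (passage 4–7) seeded 5000 cells/well, treated 72 h in complete medium with or without H2O2 200 μM. Then loaded with 50 μM DCFH2-DA in PBS-glucose for 30 min. DCF fluorescence read at ex 485/em 520 nm and normalized to crystal violet absorbance at 595 nm. Expressed as % of control; three replicates, two independent experiments.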

Fibroblast [9] = assay: Induction of cell proliferation in human Gingival fibroblast at 1 uM after 72 hrs by MTS assay; assay type: functional; procedure, shortened: as §1
Fibroblast [10] = assay: Antioxidant activity in human Gingival fibroblast assessed as reduction in H202-induced intracellular ROS level by measuring ROS production at 1 to 5 uM after 72 hrs by H2DCFDA staining based fluorescence method (reference value: 181.9 +/- 7.4%); assay type: functional; design: scale not given: the % may be the effect or the level left; procedure, shortened: as §2
[11] = Induction of cell death in human Gingival fibroblast assessed as live cell at 1 uM after 72 hrs by flow cytometry (reference value: 97%); assay type: cell-based; conditions: gingival fibroblasts, read-out: Activity
Fibroblast [12] = assay: Induction of cell death in human Gingival fibroblast assessed as dead cell at 1 uM after 72 hrs by flow cytometry (reference value: 3%); assay type: cell-based
Fibroblast [13] = assay: Protection against H202-induced cell death in human Gingival fibroblast assessed as live cell at 1 to 5 uM after 72 hrs by flow cytometry (reference value: 85.1%); assay type: functional
Fibroblast [14] = assay: Protection against H202-induced cell death in human Gingival fibroblast assessed as dead cell at 1 to 5 uM after 72 hrs by flow cytometry (reference value: 14.9%); assay type: functional
Fibroblast [15] = assay: Induction of cell cycle arrest in human Gingival fibroblast assessed as accumulation at G0/G1 phase at 1 uM incubated for 72 hrs by flow cytometry (reference value: 76.3%); assay type: cell-based; procedure, shortened: as §3
Fibroblast [16] = assay: Induction of cell cycle arrest in human Gingival fibroblast assessed as accumulation at S phase at 1 uM incubated for 72 hrs by flow cytometry (reference value: 5%); assay type: cell-based; procedure, shortened: as §3
Fibroblast [17] = assay: Induction of cell cycle arrest in human Gingival fibroblast assessed as accumulation at G2/M phase at 1 uM incubated for 72 hrs by flow cytometry (reference value: 14.9%); assay type: cell-based; procedure, shortened: as §3
Fibroblast [18] = assay: Protection against H202-induced cell cycle blockade in human Gingival fibroblast assessed as accumulation at G0/G1 phase at 1 to 5 uM after 72 hrs by flow cytometry (reference value: 42.2%); assay type: functional; procedure, shortened: as §3
Fibroblast [19] = assay: Protection against H202-induced cell cycle blockade in human Gingival fibroblast assessed as accumulation at S phase at 1 to 5 uM after 72 hrs by flow cytometry (reference value: 11.6%); assay type: functional; procedure, shortened: as §3
Fibroblast [20] = assay: Protection against H202-induced cell cycle blockade in human Gingival fibroblast assessed as accumulation at G2/M phase at 1 to 5 uM after 72 hrs by flow cytometry (reference value: 39.3%); assay type: functional; procedure, shortened: as §3
Fibroblast [21] = assay: Effect on p53 mRNA expression in human Gingival fibroblast at 1 uM after 72 hrs by RT-PCR method; assay type: ADME, cell-based
Procedure, shortened: (§5)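 hGF (3500 cells/cm2) in complete medium, treated 72 h with or without H2O2 (200 μM). Real-time RT-PCR of total RNA for p53, p21 and p16INK4A. Levels normalized to β-actin and relative expression taken from Ct. Fold change vs control set to 1. Mean ± SD, two independent experiments in duplicate.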

Fibroblast [22] = assay: Effect on p21 mRNA expression in human Gingival fibroblast at 1 uM after 72 hrs by RT-PCR method; assay type: ADME, cell-based; procedure, shortened: as §5
Fibroblast [23] = assay: Effect on p16Ink4a mRNA expression in human Gingival fibroblast at 1 uM after 72 hrs by RT-PCR method; assay type: ADME, cell-based; procedure, shortened: as §5
Fibroblast [24] = assay: Protection against H202-induced oxidative stress in human Gingival fibroblast assessed as reduction in p53 expression at 1 to 5 uM after 72 hrs by RT-PCR analysis; assay type: functional, cell-based; procedure, shortened: as §5
Fibroblast [25] = assay: Protection against H202-induced oxidative stress in human Gingival fibroblast assessed as reduction in p21 expression at 1 to 5 uM after 72 hrs by RT-PCR analysis; assay type: functional, cell-based; procedure, shortened: as §5
Fibroblast [26] = assay: Protection against H202-induced oxidative stress in human Gingival fibroblast assessed as reduction in p16Ink4a expression at 1 to 5 uM after 72 hrs by RT-PCR analysis; assay type: functional, cell-based; procedure, shortened: as §5
Fibroblast [27] = assay: Downregulation of LPS-induced IL-6 expression in human Gingival fibroblast at 1 to 5 uM after 72 hrs by RT-PCR analysis; assay type: functional, cell-based
Procedure, shortened: (§6)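 hGF (3500 cells/cm2) in complete medium, 1–5 μM for 72 h with or without LPS (1 μg/mL). Total RNA extracted, then real-time RT-PCR. mRNA normalized to β-actin and relative expression calculated from Ct. Specificity checked by melting curve and gel. Fold change vs control set to 1. Mean ± SD of two independent experiments in duplicate.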

Fibroblast [28] = assay: Downregulation of LPS-induced IL-8 expression in human Gingival fibroblast at 1 to 5 uM after 72 hrs by RT-PCR analysis; assay type: functional, cell-based; procedure, shortened: as §6
Fibroblast [29] = assay: Upregulation of IL-10 expression in LPS-stimulated human Gingival fibroblast at 1 to 5 uM after 72 hrs by RT-PCR analysis; assay type: functional, cell-based; procedure, shortened: as §6
Fibroblast [30] = assay: Growth inhibition of human Gingival fibroblast at 5 uM after 72 hrs by MTS assay; assay type: cell-based; procedure, shortened: as §1

## CC(=O)N[C@@H](CS)C(=O)O [ACETYLCYSTEINE]
Fibroblast [1]
  Activity: 74.1%
Fibroblast [2]
  Activity: 109.7%
Fibroblast [3]
  Activity: 72.7%
Fibroblast [4]
  Activity: 6.4%
Fibroblast [5]
  Activity: 18.5%

## O=c1c(O)c(-c2ccc(O)c(O)c2)oc2cc(O)cc(O)c12 [QUERCETIN]
Fibroblast [6]
  Activity: inactive
Fibroblast [7]
  growth inhibition (GI): Toxic
Fibroblast [8]
  Activity: Active

## C[C@@H]1O[C@@H](Oc2cc(O)c3c(=O)c(O[C@@H]4O[C@H](CO)[C@H](O)[C@H](O)[C@H]4O[C@@H]4O[C@H](CO)[C@@H](O)[C@H](O)[C@H]4O)c(-c4ccc(O)cc4)oc3c2)[C@H](O)[C@H](O)[C@H]1O
Fibroblast [9]
  Activity: 125.6%
Fibroblast [1]
  Activity: 68.8%
Fibroblast [8]
  Activity: Active
Fibroblast [10]
  Activity: 124.2%
[11]
  viability at 72 h, 1 µM: 93.3%
Fibroblast [12]
  Activity: 6.7%
Fibroblast [13]
  Activity: 90%
Fibroblast [14]
  Activity: 10%
Fibroblast [15]
  Activity: 81.5%
Fibroblast [16]
  Activity: 4.8%
Fibroblast [17]
  Activity: 10.5%
Fibroblast [18]
  Activity: 69.8%
Fibroblast [19]
  Activity: 13%
Fibroblast [20]
  Activity: 14.2%
Fibroblast [21]
  Activity: Non-Toxic
Fibroblast [22]
  Activity: Non-Toxic
Fibroblast [23]
  Activity: Toxic
Fibroblast [24]
  Activity: Active
Fibroblast [25]
  Activity: Active
Fibroblast [26]
  Activity: Active
Fibroblast [27]
  Activity: Active
Fibroblast [28]
  Activity: Active
Fibroblast [29]
  Activity: Active

## O=c1c(O[C@@H]2O[C@H](CO)[C@H](O)[C@H](O)[C@H]2O[C@@H]2O[C@H](CO)[C@@H](O)[C@H](O)[C@H]2O)c(-c2ccc(O)cc2)oc2cc(O)cc(O)c12
Fibroblast [30]
  growth inhibition (GI): Toxic

## C[C@@H]1O[C@@H](Oc2cc(O)c3c(=O)c(O[C@@H]4O[C@H](CO)[C@H](O)[C@H](O)[C@H]4O[C@@H]4O[C@H](CO)[C@@H](O)[C@H](O)[C@H]4O)c(-c4ccc(O)c(O)c4)oc3c2)[C@H](O)[C@H](O)[C@H]1O
Fibroblast [30]
  growth inhibition (GI): Toxic

## O=c1c(O)c(-c2ccc(O)cc2)oc2cc(O)cc(O)c12 [KAEMPFEROL]
Fibroblast [6]
  Activity: inactive
Fibroblast [7]
  growth inhibition (GI): Toxic
